Data reported in ChEMBL document CHEMBL5661979, “Pharmacological inhibition of BMK1 suppresses tumor growth through promyelocytic leukemia protein” (Cancer Cell, 2010).
Calls of active or inactive are those of the source. No cut-off for these calls is given here.

Tests used:
[1] = target: T1, EKC/KEOPS complex subunit TP53RK (Homo sapiens) (UniProt Q96S44); assay: Inhibition of PRPK in human HeLa cells lysate at 2 uM pre incubated for 15 mins followed by ATP acyl phosphate probe addition and measured after 10 mins by LC-MS/MS analysis relative to control; assay type: subcellular; details: time 25.0 min
T1 sequence (whole entry): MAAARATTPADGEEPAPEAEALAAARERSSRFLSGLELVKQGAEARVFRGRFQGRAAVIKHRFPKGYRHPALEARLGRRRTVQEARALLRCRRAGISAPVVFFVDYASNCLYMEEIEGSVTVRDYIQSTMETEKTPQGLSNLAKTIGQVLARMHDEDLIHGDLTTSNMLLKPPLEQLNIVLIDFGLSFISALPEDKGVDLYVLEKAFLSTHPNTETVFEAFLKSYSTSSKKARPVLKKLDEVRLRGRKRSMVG

[2] = tested on: A549; assay: Antitumor activity against human A549 cells xenografted in NOD/SCID mouse assessed as increase in p21 protein expression level at 50 mg/kg, ip administered twice a day for 2 days by Western blot analysis; assay type: functional, organism-based; details: time 2.0 day
Procedure, shortened: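 A549 cells (1×10^6, in DMEM) were injected s.c. into the right flank of 6-week-old Nod/Scid mice. On day 21, mice received 50 mg/kg twice daily or carrier; 2 per group. After 2 days, tumors were homogenized in E1A buffer. Western blot read BMK1 activation (mobility shift) and p21, quantified by densitometry normalized to GAPDH.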

[3] = target: T2, Non-receptor tyrosine-protein kinase TNK1 (Homo sapiens) (UniProt Q13470); assay: Inhibition of TNK1 in human HeLa cells lysate at 2 uM pre incubated for 15 mins followed by ADP acyl phosphate probe addition and measured after 10 mins by LC-MS/MS analysis relative to control; assay type: subcellular; details: time 25.0 min
T2 sequence (whole entry): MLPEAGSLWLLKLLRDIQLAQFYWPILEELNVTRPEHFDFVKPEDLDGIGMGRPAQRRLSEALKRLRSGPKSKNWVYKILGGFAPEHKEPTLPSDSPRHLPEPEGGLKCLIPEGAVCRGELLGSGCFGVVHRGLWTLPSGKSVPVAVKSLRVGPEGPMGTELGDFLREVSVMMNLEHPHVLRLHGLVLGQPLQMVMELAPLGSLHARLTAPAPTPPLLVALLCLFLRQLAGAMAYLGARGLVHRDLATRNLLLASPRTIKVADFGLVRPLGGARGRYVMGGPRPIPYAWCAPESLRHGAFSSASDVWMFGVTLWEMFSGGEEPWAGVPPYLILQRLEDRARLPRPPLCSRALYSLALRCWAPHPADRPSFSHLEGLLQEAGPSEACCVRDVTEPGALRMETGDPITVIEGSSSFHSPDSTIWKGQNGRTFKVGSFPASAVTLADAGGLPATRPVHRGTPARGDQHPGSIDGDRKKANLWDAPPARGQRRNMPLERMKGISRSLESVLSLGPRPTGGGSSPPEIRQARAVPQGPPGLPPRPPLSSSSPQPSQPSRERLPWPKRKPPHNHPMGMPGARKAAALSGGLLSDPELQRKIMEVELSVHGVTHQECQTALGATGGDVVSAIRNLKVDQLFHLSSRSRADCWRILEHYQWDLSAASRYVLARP

[4] = target: Interferon-induced, double-stranded RNA-activated protein kinase (Homo sapiens, UniProt P19525); assay: Inhibition of PKR in human HeLa cells lysate at 50 uM pre incubated for 15 mins followed by ADP acyl phosphate probe addition and measured after 10 mins by LC-MS/MS analysis relative to control; assay type: subcellular; details: time 25.0 min
Sequence of Interferon-induced, double-stranded RNA-activated protein kinase (P19525 whole entry): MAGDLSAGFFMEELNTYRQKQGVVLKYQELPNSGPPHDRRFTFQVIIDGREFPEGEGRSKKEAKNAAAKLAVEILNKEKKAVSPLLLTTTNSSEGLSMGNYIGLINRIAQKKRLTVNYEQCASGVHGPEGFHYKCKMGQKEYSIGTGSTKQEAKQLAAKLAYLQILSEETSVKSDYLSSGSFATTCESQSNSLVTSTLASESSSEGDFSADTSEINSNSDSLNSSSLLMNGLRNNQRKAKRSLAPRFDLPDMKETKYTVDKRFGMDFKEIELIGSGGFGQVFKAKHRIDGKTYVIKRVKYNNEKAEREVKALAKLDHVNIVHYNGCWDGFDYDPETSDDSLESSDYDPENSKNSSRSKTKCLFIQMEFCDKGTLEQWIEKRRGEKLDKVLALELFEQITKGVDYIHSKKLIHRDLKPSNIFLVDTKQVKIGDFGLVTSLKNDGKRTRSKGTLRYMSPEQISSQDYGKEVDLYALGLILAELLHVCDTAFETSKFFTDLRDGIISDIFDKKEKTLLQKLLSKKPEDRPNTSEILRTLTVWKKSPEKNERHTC

[5] = Inhibition of HGK/MINK/TNIK in human HeLa cells lysate at 2 uM pre incubated for 15 mins followed by ADP acyl phosphate probe addition and measured after 10 mins by LC-MS/MS analysis relative to control; details: 25 min, condition cancer
[6] = target: Serine/threonine-protein kinase Aurora (Homo sapiens, UniProt Q96GD4+Q9UQB9+O14965); assay: Inhibition of AurA/AurB/AurC in human HeLa cells lysate at 50 uM pre incubated for 15 mins followed by ATP acyl phosphate probe addition and measured after 10 mins by LC-MS/MS analysis relative to control; assay type: subcellular; details: time 25.0 min
Sequence of Serine/threonine-protein kinase Aurora (O14965 whole entry, looked up, the tested form may be a part): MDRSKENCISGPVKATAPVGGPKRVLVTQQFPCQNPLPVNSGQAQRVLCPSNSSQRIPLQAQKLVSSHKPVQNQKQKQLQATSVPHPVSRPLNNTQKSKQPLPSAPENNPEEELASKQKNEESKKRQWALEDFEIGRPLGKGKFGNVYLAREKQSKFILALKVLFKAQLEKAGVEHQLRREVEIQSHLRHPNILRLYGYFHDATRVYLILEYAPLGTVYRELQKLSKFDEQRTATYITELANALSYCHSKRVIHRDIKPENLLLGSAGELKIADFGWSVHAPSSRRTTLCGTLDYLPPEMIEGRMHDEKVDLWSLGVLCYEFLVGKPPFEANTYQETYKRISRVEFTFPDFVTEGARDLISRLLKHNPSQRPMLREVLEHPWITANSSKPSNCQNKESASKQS
Sequence of Serine/threonine-protein kinase Aurora (Q96GD4 whole entry, looked up, the tested form may be a part): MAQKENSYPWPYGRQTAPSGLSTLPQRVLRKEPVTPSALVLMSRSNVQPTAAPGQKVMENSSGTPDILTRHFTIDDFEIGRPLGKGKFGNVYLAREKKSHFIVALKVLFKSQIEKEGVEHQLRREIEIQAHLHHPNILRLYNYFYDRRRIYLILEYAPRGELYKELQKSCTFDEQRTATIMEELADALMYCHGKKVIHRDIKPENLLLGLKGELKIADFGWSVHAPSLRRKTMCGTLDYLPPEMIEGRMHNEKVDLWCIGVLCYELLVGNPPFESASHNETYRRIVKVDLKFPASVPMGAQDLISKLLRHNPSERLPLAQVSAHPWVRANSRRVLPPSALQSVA
Sequence of Serine/threonine-protein kinase Aurora (Q9UQB9 whole entry, looked up, the tested form may be a part): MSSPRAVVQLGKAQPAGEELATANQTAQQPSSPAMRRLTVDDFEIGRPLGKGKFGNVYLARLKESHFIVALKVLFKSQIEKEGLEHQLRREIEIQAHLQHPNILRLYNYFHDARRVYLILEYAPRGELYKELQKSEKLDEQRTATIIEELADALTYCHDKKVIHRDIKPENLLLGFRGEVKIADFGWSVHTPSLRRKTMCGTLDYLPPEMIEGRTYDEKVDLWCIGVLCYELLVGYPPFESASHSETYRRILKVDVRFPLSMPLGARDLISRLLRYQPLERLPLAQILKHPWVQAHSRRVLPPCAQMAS
Procedure, shortened: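 KiNativ-type profiling in HeLa lysate (5 mg/mL total protein). Lysate preincubated 15 min with inhibitor at 50, 10, 2, 0.8 or 0 μM, then ATP or ADP acylphosphate probe added (5 μM final) for 10 min. Reaction stopped with urea and analysed by targeted MS, using up to four fragment ions per kinase peptide-probe conjugate. % inhibition calculated against untreated lysate. Duplicate reactions.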

[7] = target: T3, Phosphatidylinositol 5-phosphate 4-kinase type-2 alpha (Homo sapiens) (UniProt P48426); assay: Inhibition of PIP5K2A LIP1 site in human HeLa cells lysate at 10 uM pre incubated for 15 mins followed by ADP acyl phosphate probe addition and measured after 10 mins by LC-MS/MS analysis relative to control; assay type: subcellular; details: time 25.0 min
T3 sequence (whole entry): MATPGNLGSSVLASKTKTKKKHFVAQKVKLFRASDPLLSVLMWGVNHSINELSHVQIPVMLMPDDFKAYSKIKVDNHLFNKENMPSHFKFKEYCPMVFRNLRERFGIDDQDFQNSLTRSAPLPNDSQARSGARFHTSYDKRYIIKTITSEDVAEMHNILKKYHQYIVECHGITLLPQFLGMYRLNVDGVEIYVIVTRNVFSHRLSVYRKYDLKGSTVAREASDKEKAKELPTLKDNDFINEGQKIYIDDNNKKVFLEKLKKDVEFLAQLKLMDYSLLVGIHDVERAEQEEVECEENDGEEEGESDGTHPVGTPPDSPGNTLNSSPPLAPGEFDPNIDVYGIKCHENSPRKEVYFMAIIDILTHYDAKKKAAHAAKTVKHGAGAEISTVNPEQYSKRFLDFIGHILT

[8] = Inhibition of MAP3K2/MAP3K3 in human HeLa cells lysate pre incubated for 15 mins followed by ATP acyl phosphate probe addition and measured after 10 mins by LC-MS/MS analysis; assay type: subcellular
[9] = target: eIF-2-alpha kinase GCN2 (Homo sapiens, UniProt Q9P2K8); assay: Inhibition of GCN2 in human HeLa cells lysate at 50 uM pre incubated for 15 mins followed by ATP acyl phosphate probe addition and measured after 10 mins by LC-MS/MS analysis relative to control; assay type: subcellular; details: time 25.0 min
Sequence of eIF-2-alpha kinase GCN2 (Q9P2K8 whole entry): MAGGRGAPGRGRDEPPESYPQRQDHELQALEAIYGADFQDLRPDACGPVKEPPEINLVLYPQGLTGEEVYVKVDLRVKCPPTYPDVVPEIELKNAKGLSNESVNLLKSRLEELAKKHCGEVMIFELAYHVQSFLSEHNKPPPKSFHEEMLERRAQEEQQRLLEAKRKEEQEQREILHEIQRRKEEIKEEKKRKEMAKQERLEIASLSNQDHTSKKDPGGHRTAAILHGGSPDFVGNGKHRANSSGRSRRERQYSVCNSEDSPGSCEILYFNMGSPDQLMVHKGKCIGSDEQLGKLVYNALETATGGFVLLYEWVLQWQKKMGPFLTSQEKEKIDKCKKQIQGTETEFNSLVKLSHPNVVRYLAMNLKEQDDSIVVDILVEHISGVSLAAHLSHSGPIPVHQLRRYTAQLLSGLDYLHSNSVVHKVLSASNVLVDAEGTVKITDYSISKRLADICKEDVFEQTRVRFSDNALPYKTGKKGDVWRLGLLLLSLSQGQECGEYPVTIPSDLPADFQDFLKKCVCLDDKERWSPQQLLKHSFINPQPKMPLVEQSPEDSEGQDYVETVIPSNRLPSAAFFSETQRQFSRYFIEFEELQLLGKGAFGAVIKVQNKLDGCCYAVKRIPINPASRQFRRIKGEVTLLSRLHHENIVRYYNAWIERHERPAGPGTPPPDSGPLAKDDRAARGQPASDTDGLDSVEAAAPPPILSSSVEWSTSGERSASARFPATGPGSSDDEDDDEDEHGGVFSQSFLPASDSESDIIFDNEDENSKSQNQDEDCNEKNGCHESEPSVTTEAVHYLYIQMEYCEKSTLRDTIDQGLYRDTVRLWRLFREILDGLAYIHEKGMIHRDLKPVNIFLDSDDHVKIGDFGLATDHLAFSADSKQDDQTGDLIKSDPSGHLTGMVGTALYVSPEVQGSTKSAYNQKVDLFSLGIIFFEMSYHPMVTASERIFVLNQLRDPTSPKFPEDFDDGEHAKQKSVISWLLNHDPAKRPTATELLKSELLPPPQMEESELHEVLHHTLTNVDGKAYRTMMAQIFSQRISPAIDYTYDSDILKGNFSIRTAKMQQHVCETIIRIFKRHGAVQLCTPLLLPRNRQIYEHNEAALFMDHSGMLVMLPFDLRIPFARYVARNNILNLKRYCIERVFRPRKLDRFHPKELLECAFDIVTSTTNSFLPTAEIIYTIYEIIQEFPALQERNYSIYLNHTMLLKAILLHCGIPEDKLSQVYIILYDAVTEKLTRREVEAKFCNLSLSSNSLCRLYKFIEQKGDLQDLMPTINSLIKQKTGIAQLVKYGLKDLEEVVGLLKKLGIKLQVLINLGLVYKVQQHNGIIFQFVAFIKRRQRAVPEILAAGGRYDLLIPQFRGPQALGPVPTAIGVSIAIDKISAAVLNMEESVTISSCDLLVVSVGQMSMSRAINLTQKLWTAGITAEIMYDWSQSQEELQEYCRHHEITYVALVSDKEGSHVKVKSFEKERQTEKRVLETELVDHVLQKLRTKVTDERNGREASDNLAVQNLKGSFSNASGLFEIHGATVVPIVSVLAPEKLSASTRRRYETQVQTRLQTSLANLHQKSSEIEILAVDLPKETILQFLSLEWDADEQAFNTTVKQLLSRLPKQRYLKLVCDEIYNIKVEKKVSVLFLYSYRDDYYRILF

[10] = target: Scaffold protein ILK (Homo sapiens, UniProt Q13418); assay: Inhibition of ILK in human HeLa cells lysate pre incubated for 15 mins followed by ATP acyl phosphate probe addition and measured after 10 mins by LC-MS/MS analysis; assay type: subcellular
Sequence of Scaffold protein ILK (Q13418 whole entry): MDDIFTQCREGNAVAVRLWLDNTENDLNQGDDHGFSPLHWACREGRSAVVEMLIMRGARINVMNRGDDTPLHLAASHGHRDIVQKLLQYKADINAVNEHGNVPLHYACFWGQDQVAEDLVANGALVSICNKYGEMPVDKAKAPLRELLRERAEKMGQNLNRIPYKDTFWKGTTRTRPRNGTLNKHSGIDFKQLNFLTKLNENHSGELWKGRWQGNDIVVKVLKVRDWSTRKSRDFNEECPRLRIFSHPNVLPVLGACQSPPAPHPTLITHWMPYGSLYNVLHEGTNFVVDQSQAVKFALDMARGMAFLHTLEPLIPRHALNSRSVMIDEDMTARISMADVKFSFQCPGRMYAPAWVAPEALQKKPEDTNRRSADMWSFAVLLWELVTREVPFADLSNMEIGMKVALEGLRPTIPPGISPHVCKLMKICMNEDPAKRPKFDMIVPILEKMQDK

CCOc1cc(N2CCC(O)CC2)ccc1Nc1ncc2c(n1)N(C)c1ccccc1C(=O)N2C
inhibition [1]: 10.2%
Activity [2]: Active
inhibition [3]: 9.2%
inhibition [4]: -8.7%
inhibition at 2 µM [5]: 8.7%
inhibition [6]: 10.2%
inhibition [7]: 5%
IC50 [8]: > 50 µM
inhibition [9]: 7%
IC50 [10]: > 50 µM
